Measurements as given in ChEMBL document CHEMBL1130347, “Lanthionine-somatostatin analogs: synthesis, characterization, biological activity, and enzymatic stability studies” (J Med Chem, 1997).
Bridge positions count the residues as written; N and C are the ends. Square brackets hold non-standard residues; d marks the D form. Peptide text beside a SMILES is read from it. * marks the point of attachment. Threoninol(2S,3R) = C[C@@H](O)[C@H](CO)N*

Assays:
Rattus norvegicus = species: Rattus norvegicus; assay: Tested for inhibition of growth hormone (GH)release from primary cultures of male rat anterior pituitary cells; format: functional, cell-based; settings: Pituitary gland cell
[1] = molecular target: Somatostatin receptor type 3 (Mus musculus, UniProt P30935); assay: Tested for inhibition of radioligand binding to cloned somatostatin receptor mSSTR3
Sequence of Somatostatin receptor type 3 (P30935 whole entry): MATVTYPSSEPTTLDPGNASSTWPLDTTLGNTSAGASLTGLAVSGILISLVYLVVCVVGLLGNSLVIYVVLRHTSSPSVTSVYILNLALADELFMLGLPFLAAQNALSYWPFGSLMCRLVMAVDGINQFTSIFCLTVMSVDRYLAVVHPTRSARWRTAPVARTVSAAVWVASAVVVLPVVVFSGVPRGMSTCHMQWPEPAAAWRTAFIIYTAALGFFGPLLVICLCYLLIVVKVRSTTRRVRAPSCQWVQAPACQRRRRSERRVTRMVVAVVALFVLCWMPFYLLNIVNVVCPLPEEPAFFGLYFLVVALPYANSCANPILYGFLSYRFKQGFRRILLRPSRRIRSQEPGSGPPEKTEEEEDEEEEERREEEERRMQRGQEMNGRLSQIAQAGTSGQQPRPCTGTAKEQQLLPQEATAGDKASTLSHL

[2] = molecular target: Somatostatin receptor type 4 (Homo sapiens, UniProt P31391); assay: Tested for inhibition of radioligand binding to cloned somatostatin receptor hSSTR4
Sequence of Somatostatin receptor type 4 (P31391 whole entry): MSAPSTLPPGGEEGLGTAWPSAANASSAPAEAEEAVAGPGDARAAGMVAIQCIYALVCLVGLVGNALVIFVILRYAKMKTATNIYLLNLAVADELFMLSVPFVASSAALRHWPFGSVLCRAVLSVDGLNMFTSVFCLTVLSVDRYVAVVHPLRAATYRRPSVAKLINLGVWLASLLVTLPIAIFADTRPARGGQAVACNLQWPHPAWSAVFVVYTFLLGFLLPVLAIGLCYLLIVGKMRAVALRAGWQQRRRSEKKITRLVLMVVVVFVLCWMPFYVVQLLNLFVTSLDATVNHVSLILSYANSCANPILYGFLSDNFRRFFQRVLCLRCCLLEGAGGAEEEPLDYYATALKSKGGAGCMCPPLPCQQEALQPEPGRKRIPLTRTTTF

[3] = molecular target: Somatostatin receptor type 2 (Mus musculus, UniProt P30875); assay: Tested for inhibition of radioligand binding to cloned somatostatin receptor mSSTR2b
Sequence of Somatostatin receptor type 2 (P30875 whole entry): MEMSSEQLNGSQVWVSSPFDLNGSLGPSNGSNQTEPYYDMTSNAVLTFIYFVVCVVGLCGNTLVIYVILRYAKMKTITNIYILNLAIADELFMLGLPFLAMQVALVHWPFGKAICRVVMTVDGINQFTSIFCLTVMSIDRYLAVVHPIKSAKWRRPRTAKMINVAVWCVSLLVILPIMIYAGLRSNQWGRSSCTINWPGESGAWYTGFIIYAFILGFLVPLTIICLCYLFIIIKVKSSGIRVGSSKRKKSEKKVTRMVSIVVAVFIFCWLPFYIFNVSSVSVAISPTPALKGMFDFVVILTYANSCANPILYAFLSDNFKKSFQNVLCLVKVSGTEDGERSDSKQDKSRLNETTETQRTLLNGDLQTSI

[4] = molecular target: T1, Somatostatin receptor type 5 (Rattus norvegicus, UniProt P30938); assay: Tested for inhibition of radioligand binding to cloned somatostatin receptor rSSTR5
T1 sequence (P30938 whole entry): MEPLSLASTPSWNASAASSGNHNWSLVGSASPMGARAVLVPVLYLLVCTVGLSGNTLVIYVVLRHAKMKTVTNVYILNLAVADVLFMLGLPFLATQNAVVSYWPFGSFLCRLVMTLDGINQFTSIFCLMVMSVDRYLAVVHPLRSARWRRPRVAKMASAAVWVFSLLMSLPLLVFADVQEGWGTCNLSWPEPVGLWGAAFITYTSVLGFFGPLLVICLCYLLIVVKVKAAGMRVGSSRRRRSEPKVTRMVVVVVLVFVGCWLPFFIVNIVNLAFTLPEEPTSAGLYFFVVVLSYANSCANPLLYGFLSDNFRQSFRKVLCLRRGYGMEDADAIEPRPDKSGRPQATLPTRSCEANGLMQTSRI

[5] = molecular target: Somatostatin receptor type 5 (Homo sapiens, UniProt P35346); assay: Tested for inhibition of radioligand binding to cloned somatostatin receptor hSSTR5
Sequence of Somatostatin receptor type 5 (Homo sapiens, UniProt P35346) (P35346 whole entry): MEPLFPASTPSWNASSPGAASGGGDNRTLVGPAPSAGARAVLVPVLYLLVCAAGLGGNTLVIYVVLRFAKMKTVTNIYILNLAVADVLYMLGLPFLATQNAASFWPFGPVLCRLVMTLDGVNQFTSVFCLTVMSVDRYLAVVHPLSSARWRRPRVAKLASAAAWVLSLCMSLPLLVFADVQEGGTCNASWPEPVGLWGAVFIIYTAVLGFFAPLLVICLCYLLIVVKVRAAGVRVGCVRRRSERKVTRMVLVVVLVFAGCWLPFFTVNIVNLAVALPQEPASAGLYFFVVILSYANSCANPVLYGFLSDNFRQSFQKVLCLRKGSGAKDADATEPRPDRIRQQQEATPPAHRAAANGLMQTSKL

[6] = half-life of compound; format: ADME
Procedure, shortened: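 Aliquots taken at 5, 15, 30, 45, 60 and 90 min were quenched in ice-cold 1 M acetic acid and centrifuged. Remaining peptide was measured by microbore RP-HPLC at 216 nm against homogenate calibration. A pseudo-first-order exponential fit gave k, and half-life = 0.693/k.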

SMILES | IC50 [1] [nM] | IC50 [2] [nM] | IC50 [3] [nM] | IC50 (Rattus norvegicus) [nM] | further results
C[C@@H](O)[C@@H]1NC(=O)[C@H](CCCCN)NC(=O)[C@@H](Cc2c[nH]c3ccccc23)NC(=O)[C@H](Cc2ccccc2)NC(=O)[C@@H](N)CSC[C@@H](C(=O)O)NC1=O [listing 1 of 2 here] | – | – | – | > 1000 | –
C[C@@H](O)[C@@H]1NC(=O)[C@H](CCCCN)NC(=O)[C@@H](Cc2c[nH]c3ccccc23)NC(=O)[C@H](Cc2ccccc2)NC(=O)[C@@H](N)CSC[C@@H](C(=O)O)NC1=O [listing 2 of 2 here] | > 1000 | > 1000 | > 1000 | – | –
C[C@@H](O)[C@H]1NC(=O)[C@H](CCCCN)NC(=O)[C@@H](Cc2c[nH]c3ccccc23)NC(=O)[C@H](Cc2ccccc2)NC(=O)[C@@H](N)CSC[C@H](C(=O)O)NC1=O | – | – | – | – | IC50 [4]: 500 nM
C[C@@H](O)[C@H](NC(=O)[C@@H]1CSC[C@H](NC(=O)[C@H](N)Cc2ccccc2)C(=O)N[C@@H](Cc2ccccc2)C(=O)N[C@H](Cc2c[nH]c3ccccc23)C(=O)N[C@@H](CCCCN)C(=O)N[C@@H]([C@@H](C)O)C(=O)N1)C(N)=O [listing 1 of 2 here] | – | – | – | – | IC50 [5]: 4.92 nM
C[C@@H](O)[C@H](NC(=O)[C@@H]1CSC[C@@H](NC(=O)[C@H](N)Cc2ccccc2)C(=O)N[C@H](Cc2ccccc2)C(=O)N[C@@H](Cc2c[nH]c3ccccc23)C(=O)N[C@H](CCCCN)C(=O)N[C@@H]([C@@H](C)O)C(=O)N1)C(N)=O | – | – | – | 70 | –
C[C@@H](O)[C@H](CO)NC(=O)[C@@H]1CSSC[C@H](NC(=O)[C@H](N)Cc2ccccc2)C(=O)N[C@@H](Cc2ccccc2)C(=O)N[C@H](Cc2c[nH]c3ccccc23)C(=O)N[C@@H](CCCCN)C(=O)N[C@@H]([C@@H](C)O)C(=O)N1 (H-[dF]CF[dW]KTC-{Threoninol(2S,3R)}; disulfide 2-7) | 3 | – | 0.28 | 0.52 | half-life [6]: 12.5 h; IC50 [4]: 1.04 nM
C[C@H](N)C(=O)NCC(=O)N[C@H]1CSSC[C@@H](C(=O)O)NC(=O)[C@H](CO)NC(=O)[C@H]([C@@H](C)O)NC(=O)[C@H](Cc2ccccc2)NC(=O)[C@H]([C@@H](C)O)NC(=O)[C@H](CCCCN)NC(=O)[C@H](Cc2c[nH]c3ccccc23)NC(=O)[C@H](Cc2ccccc2)NC(=O)[C@H](Cc2ccccc2)NC(=O)[C@H](CC(N)=O)NC(=O)[C@H](CCCCN)NC1=O [SOMATOSTATIN] | – | – | – | 0.52 | –

Further lines, with some results ahead:

IC50 [1] [nM] | IC50 [2] [nM] | IC50 [3] [nM] | SMILES | IC50 (Rattus norvegicus) [nM] | further results
– | – | 13.6 | C[C@@H](O)[C@@H]1NC(=O)[C@H](CCCCN)NC(=O)[C@@H](Cc2c[nH]c3ccccc23)NC(=O)[C@H](Cc2ccccc2)NC(=O)[C@@H](NC(=O)[C@H](N)Cc2ccccc2)CSSC[C@@H](C(=O)O)NC1=O | – | –
> 1000 | > 1000 | – | C[C@@H](O)[C@H]1NC(=O)[C@H](CCCCN)NC(=O)[C@@H](Cc2c[nH]c3ccccc23)NC(=O)[C@H](Cc2ccccc2)NC(=O)[C@@H](NC(=O)[C@@H](N)Cc2ccccc2)CSSC[C@H](C(=O)O)NC1=O | – | –
> 1000 | > 1000 | 16.6 | C[C@@H](O)[C@H](NC(=O)[C@@H]1CSC[C@H](NC(=O)[C@H](N)Cc2ccccc2)C(=O)N[C@@H](Cc2ccccc2)C(=O)N[C@H](Cc2c[nH]c3ccccc23)C(=O)N[C@@H](CCCCN)C(=O)N[C@@H]([C@@H](C)O)C(=O)N1)C(N)=O [listing 2 of 2 here] | – | –
> 1000 | > 1000 | > 1000 | C[C@@H](O)[C@@H]1NC(=O)[C@H](CCCCN)NC(=O)[C@@H](Cc2c[nH]c3ccccc23)NC(=O)[C@H](Cc2ccccc2)NC(=O)[C@@H](NC(=O)[C@H](N)Cc2ccccc2)CSC[C@@H](C(=O)O)NC1=O | > 1000 | –
